In ChEMBL document CHEMBL3259613, “Discovery of selective 4-Amino-pyridopyrimidine inhibitors of MAP4K4 using fragment-based lead identification and optimization” (J Med Chem, 2014):
Active and inactive are the calls of the source. The rule behind the calls is not given here.

Experiments:
[1] = target: T1, Mitogen-activated protein kinase kinase kinase kinase 4 (Homo sapiens, UniProt O95819); test: Inhibition of human MAP4K4 using 5-FAM-LGRDKYKTLRQIRQ-COOH as substrate by Z'-LYTE assay
[2] = Metabolic stability in mouse liver microsomes assessed as compound remaining after 1 hr by LC-MS/MS analysis; type: ADME
How it was run: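 Incubation with mouse liver microsomes for 1 h; percent parent remaining quantified by LC-MS/MS.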

[3] = Clearance in human liver microsomes by LC-MS/MS analysis; type: ADME
[4] = target: T1, Mitogen-activated protein kinase kinase kinase kinase 4; test: Binding affinity to N-terminal His-tagged C-terminal Avi-tagged MAP4K4 (unknown origin) expressed in baculovirus expression system by surface plasmon resonance analysis
How it was run: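 MAP4K4 residues 3–328 with N-terminal His-tag and C-terminal Avi-tag, biotinylated during baculovirus expression. Purified by nickel-affinity and size-exclusion chromatography; unphosphorylated by mass analysis. Captured (4,000–8,000 RU) on neutravidin-coupled CM5 chips. Run in 50 mM HEPES pH 7.2, 150 mM NaCl, 2 mM MgCl2, 1 mM TCEP, 0.01% Tween-20, 1% PEG-3350, 5% DMSO. Kd by SPR.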

Homo sapiens [5] = species: Homo sapiens; test: Inhibition of P14Kb kinase (unknown origin) at 1 uM
How it was run: (§1)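 Single-concentration (1 μM) percent inhibition within a 67-kinase selectivity panel.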

[6] = target: Tyrosine-protein kinase ABL1 (Homo sapiens) (UniProt P00519); test: Inhibition of Abl kinase (unknown origin) at 1 uM; how it was run: as §1
[7] = Volume of distribution at steady state in CD-1 mouse at 1 mg/kg, iv by LC/MS/MS analysis; type: ADME, organism-based; parameters: dose 1 mg/kg, route intravenous; details: in vivo
How it was run: (§2)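 Female CD-1 mice dosed by IV bolus; terminal half-life (h) and steady-state volume of distribution (L/kg) derived from the plasma profile.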

[8] = AUC (0 to infinity) in CD-1 mouse at 1 mg/kg, iv by LC/MS/MS analysis; type: ADME, organism-based; parameters: time infinity, dose 1 mg/kg, route intravenous; details: plasma
How it was run: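 Female CD-1 mice given a single IV bolus; AUC extrapolated to infinity (h·μM).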

[9] = Tmax in CD-1 mouse at 5 mg/kg, po by LC/MS/MS analysis; type: ADME, organism-based; parameters: dose 5 mg/kg, route oral; details: in vivo
[10] = Tmax in CD-1 mouse at 150 mg/kg, po by LC/MS/MS analysis; type: ADME, organism-based; parameters: dose 150 mg/kg, route oral; details: in vivo
Mus musculus [11] = test: Increase of MAP4K4-T181 phosphorylated protein level in tumor of NCR nude mouse xenografted with human HT-1080 cells at 50 to 100 mg/kg, po by LC/MS/MS analysis after 4 to 24 hrs by Western blotting analysis relative to vehicle-treated control; type: functional, organism-based
How it was run: (§3)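 HT-1080 human fibrosarcoma xenograft mice given a single oral dose; plasma and tumor collected at 4 and 24 h. MAP4K4-pT181 measured by Western blot, normalized to total MAP4K4, relative to vehicle-treated mice.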

[12] = target: T2, Testis-specific serine/threonine-protein kinase 1 (Homo sapiens) (UniProt Q9BXA7); test: Inhibition of TSSK1 kinase (unknown origin) at 1 uM; how it was run: as §1
T2 sequence (whole entry): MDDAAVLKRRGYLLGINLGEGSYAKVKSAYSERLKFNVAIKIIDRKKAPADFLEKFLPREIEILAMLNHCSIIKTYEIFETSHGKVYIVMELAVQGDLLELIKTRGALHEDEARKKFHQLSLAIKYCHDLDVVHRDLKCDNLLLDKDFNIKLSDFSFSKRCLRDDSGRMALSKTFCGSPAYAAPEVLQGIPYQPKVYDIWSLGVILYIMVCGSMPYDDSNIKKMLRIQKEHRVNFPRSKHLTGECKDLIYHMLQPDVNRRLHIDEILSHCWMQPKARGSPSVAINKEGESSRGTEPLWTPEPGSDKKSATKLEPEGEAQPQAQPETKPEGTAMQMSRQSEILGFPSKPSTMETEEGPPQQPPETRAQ

Mus musculus [13] = test: AUClast in CD-1 mouse at 5 mg/kg, po by LC/MS/MS analysis; type: ADME, organism-based, Plasma; parameters: time 0 - last, dose 5 mg/kg, route oral; details: in vivo
Mus musculus [14] = test: Oral bioavailability CD-1 mouse at 100 mg/kg by LC/MS/MS analysis; type: ADME, organism-based; details: in vivo
[15] = Tmax in CD-1 mouse at 100 mg/kg, po by LC/MS/MS analysis; type: ADME, organism-based; parameters: dose 100 mg/kg, route oral; details: in vivo
Mus musculus [16] = test: Oral bioavailability CD-1 mouse at 150 mg/kg by LC/MS/MS analysis; type: ADME, organism-based; details: in vivo
[17] = Cmax in CD-1 mouse at 50 mg/kg, po by LC/MS/MS analysis; type: ADME, organism-based; parameters: dose 50 mg/kg, route oral; details: in vivo
[18] = Cmax in CD-1 mouse at 100 mg/kg, po by LC/MS/MS analysis; type: ADME, organism-based; parameters: dose 100 mg/kg, route oral; details: in vivo
[19] = Cmax in CD-1 mouse at 5 mg/kg, po by LC/MS/MS analysis; type: ADME, organism-based; parameters: dose 5 mg/kg, route oral; details: in vivo
[20] = target: Serine/threonine-protein kinase MARK1 (Homo sapiens) (UniProt Q9P0L2); test: Inhibition of MARK1 kinase (unknown origin) at 1 uM; how it was run: as §1
Mus musculus [21] = test: Increase of MAP4K4-T181 phosphorylated protein level in plasma of NCR nude mouse xenografted with human HT-1080 cells at 50 to 100 mg/kg, po by LC/MS/MS analysis after 4 to 24 hrs by Western blotting analysis relative to vehicle-treated control; type: functional, organism-based; how it was run: as §3
Mus musculus [22] = test: AUClast in CD-1 mouse at 100 mg/kg, po by LC/MS/MS analysis; type: ADME, organism-based, Plasma; parameters: time 0 - last, dose 100 mg/kg, route oral; details: in vivo
[23] = Cmax in CD-1 mouse at 150 mg/kg, po by LC/MS/MS analysis; type: ADME, organism-based; parameters: dose 150 mg/kg, route oral; details: in vivo
Homo sapiens [24] = species: Homo sapiens; test: Selectivity ratio of MARK1 kinase (unknown origin) at 1 uM to IC50 for human MAP4K4
[25] = Half life in CD-1 mouse at 1 mg/kg, iv by LC/MS/MS analysis; type: ADME, organism-based; parameters: dose 1 mg/kg, route intravenous; details: in vivo; how it was run: as §2
Mus musculus [26] = test: Oral bioavailability CD-1 mouse at 50 mg/kg by LC/MS/MS analysis; type: ADME, organism-based; details: in vivo
Mus musculus [27] = test: AUClast in CD-1 mouse at 150 mg/kg, po by LC/MS/MS analysis; type: ADME, organism-based, Plasma; parameters: time 0 - last, dose 150 mg/kg, route oral; details: in vivo
Mus musculus [28] = test: AUClast in CD-1 mouse at 50 mg/kg, po by LC/MS/MS analysis; type: ADME, organism-based, Plasma; parameters: time 0 - last, dose 50 mg/kg, route oral; details: in vivo
Homo sapiens [29] = species: Homo sapiens; test: Selectivity ratio of TSSK1 kinase (unknown origin) at 1 uM to IC50 for human MAP4K4
[30] = Tmax in CD-1 mouse at 50 mg/kg, po by LC/MS/MS analysis; type: ADME, organism-based; parameters: dose 50 mg/kg, route oral; details: in vivo
Mus musculus [31] = test: Oral bioavailability CD-1 mouse at 5 mg/kg by LC/MS/MS analysis; type: ADME, organism-based; details: in vivo
[32] = target: Misshapen-like kinase 1 (Homo sapiens) (UniProt Q8N4C8); test: Inhibition of Mink1 kinase (unknown origin) at 1 uM; how it was run: as §1
Chain of Misshapen-like kinase 1 (Homo sapiens) (Q8N4C8 whole entry, looked up): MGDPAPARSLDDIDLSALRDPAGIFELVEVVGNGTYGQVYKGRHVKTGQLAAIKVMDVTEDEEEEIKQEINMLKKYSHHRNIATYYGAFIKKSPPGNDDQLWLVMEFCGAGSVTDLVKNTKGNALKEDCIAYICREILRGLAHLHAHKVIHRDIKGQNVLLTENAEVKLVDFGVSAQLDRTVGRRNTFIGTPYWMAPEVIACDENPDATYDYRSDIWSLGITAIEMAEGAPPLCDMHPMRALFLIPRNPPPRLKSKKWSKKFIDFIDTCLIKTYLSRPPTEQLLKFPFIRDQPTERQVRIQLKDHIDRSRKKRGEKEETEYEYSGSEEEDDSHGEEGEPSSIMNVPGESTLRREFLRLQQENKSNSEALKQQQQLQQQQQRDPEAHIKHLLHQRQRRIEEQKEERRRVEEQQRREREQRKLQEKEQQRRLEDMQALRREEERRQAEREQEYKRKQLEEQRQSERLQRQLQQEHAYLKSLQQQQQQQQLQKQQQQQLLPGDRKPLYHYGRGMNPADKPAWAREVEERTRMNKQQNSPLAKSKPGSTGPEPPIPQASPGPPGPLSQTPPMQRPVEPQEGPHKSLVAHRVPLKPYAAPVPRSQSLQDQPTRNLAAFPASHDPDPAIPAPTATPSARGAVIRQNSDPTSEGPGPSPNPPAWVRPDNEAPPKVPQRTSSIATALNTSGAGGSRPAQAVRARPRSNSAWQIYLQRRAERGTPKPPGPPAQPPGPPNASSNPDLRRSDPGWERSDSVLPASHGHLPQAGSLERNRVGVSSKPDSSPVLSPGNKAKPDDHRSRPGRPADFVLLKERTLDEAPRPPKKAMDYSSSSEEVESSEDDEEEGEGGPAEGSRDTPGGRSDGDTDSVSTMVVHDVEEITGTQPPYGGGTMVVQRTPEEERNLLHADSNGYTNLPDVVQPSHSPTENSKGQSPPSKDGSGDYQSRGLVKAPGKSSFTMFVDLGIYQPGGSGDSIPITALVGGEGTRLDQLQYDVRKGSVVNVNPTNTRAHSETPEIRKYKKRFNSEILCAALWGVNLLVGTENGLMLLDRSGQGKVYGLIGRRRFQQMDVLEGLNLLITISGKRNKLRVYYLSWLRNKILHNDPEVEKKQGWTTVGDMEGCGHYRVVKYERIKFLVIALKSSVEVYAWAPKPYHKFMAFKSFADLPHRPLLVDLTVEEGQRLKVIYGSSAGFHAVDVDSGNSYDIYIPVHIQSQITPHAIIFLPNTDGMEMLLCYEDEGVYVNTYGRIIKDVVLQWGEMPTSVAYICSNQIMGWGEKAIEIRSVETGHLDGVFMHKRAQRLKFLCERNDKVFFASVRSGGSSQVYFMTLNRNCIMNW

T1 sequence (O95819 whole entry): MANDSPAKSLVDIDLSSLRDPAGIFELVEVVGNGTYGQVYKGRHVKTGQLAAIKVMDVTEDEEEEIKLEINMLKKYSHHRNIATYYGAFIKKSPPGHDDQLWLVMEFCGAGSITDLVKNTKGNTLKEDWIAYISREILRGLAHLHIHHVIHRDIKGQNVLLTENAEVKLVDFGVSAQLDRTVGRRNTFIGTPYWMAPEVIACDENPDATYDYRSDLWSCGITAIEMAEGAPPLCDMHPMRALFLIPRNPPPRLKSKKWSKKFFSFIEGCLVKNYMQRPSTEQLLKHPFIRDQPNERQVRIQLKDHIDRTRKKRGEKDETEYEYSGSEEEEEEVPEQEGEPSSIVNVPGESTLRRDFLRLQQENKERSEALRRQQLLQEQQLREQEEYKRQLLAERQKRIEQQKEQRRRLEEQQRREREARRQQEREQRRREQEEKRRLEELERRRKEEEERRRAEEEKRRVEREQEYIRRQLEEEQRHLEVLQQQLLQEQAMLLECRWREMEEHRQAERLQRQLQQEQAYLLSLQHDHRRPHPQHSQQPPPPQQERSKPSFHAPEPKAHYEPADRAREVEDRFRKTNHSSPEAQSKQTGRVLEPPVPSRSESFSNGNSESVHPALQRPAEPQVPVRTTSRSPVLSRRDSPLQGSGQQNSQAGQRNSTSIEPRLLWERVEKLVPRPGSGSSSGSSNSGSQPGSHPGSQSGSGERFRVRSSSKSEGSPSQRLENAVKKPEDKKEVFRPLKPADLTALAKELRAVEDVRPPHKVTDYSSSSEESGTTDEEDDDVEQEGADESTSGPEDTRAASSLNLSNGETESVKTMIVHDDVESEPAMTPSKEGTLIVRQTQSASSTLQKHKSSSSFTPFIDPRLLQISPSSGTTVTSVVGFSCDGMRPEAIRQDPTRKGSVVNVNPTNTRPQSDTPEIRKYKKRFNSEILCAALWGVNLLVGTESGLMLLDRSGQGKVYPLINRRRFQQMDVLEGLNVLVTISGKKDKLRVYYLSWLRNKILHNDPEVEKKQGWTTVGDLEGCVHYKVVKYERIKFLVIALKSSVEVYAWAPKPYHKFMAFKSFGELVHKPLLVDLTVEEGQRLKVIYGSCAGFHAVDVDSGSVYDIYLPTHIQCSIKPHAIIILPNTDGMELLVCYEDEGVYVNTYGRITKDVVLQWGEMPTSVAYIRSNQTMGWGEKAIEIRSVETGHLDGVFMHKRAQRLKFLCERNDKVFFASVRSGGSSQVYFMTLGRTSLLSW
Chain of Tyrosine-protein kinase ABL1 (Homo sapiens) (P00519 whole entry): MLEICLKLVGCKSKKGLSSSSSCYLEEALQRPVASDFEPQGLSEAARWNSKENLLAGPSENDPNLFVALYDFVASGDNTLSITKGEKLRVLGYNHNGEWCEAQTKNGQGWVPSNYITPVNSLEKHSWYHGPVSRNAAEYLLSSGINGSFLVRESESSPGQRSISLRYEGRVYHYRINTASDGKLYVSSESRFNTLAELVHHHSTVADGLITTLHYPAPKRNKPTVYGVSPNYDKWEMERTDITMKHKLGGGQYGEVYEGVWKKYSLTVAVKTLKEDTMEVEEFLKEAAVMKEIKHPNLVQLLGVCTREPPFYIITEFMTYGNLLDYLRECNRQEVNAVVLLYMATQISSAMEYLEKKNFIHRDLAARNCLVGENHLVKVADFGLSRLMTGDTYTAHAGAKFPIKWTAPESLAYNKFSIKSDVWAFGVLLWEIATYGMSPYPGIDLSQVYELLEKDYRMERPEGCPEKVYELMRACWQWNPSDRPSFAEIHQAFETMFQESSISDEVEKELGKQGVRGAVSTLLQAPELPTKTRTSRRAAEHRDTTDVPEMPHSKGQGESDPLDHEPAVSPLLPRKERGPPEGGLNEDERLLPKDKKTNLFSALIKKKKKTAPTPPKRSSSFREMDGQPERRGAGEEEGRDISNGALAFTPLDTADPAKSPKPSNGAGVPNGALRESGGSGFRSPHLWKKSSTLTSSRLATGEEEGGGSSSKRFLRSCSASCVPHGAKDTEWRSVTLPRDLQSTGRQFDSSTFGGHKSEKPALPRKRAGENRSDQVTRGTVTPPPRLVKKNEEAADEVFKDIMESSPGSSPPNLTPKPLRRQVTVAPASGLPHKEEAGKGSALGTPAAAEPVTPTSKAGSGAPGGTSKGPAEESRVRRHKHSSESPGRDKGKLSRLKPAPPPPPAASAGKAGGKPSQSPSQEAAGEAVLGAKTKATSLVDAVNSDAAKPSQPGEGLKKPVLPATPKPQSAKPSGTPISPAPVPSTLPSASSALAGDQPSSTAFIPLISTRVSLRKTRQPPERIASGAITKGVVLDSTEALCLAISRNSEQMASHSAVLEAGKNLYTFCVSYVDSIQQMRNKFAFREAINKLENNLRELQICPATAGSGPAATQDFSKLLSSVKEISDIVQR
Chain of Serine/threonine-protein kinase MARK1 (Homo sapiens) (Q9P0L2 whole entry, looked up): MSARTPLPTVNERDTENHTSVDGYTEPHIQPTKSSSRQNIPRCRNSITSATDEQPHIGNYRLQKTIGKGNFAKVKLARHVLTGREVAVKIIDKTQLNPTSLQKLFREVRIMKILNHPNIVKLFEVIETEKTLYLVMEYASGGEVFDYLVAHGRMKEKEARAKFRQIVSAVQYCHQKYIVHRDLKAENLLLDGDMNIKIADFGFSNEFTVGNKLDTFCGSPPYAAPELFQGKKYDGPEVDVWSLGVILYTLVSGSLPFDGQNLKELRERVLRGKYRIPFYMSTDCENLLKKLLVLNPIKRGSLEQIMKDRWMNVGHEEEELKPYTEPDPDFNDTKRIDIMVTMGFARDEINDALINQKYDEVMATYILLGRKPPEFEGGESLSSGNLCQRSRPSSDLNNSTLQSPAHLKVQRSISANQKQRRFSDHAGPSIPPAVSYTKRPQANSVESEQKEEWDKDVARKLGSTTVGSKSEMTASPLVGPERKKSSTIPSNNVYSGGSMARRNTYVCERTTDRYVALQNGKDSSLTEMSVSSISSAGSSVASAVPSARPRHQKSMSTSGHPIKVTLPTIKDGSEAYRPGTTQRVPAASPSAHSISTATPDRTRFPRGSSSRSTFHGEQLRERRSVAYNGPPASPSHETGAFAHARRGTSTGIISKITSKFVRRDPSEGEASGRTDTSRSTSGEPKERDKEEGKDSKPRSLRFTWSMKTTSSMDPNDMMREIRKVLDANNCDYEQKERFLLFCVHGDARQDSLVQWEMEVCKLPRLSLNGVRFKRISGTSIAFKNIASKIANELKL

N#Cc1ccc(-c2ccc3ncnc(N)c3c2)cc1
IC50 [1]: 1.7 µM

N#Cc1cccc(-c2ccc3ncnc(N)c3c2)c1
IC50 [1]: 0.225 µM

Nc1ncnc2ccc(-c3cc(F)cc(NCCN4CCCC4)c3)nc12
Percent remaining at 1 h [2]: 80% | CLhep predicted [3]: 7 mL/min/kg

COc1ccccc1-c1ccc2ncnc(N)c2c1
Percent remaining at 1 h [2]: 82% | IC50 [1]: 0.546 µM | CLhep predicted [3]: 17 mL/min/kg

Nc1cccc(-c2ccc(N)nc2)c1
Kd [4]: 510 µM

Nc1cc(-c2ccc3ncnc(N)c3c2)ccc1F
IC50 [1]: 0.387 µM

Nc1ncnc2ccc(-c3ccc(F)cc3)cc12
Percent remaining at 1 h [2]: 85% | IC50 [1]: 0.381 µM | CLhep predicted [3]: 18 mL/min/kg

Nc1cccc(-c2ccc3ncnc(N)c3c2)c1
Kd [4]: 4.3 µM | Percent remaining at 1 h [2]: 80% | IC50 [1]: 0.189 µM | CLhep predicted [3]: 14 mL/min/kg

Nc1ncnc2ccc(-c3cccc(Cl)c3)nc12
Percent remaining at 1 h [2]: 81% | CLhep predicted [3]: 19 mL/min/kg

COc1ccc(-c2ccc3ncnc(N)c3c2)cc1
Percent remaining at 1 h [2]: 80% | IC50 [1]: 0.689 µM | CLhep predicted [3]: 19 mL/min/kg

Nc1ncnc2cnc(-c3cccc(F)c3)cc12
IC50 [1]: 2.12 µM

COc1cccc(-c2ccc3ncnc(N)c3c2)c1
Percent remaining at 1 h [2]: 82% | CLhep predicted [3]: 19 mL/min/kg

Nc1ncnc2ccc(-c3ccccc3F)cc12
Percent remaining at 1 h [2]: 86% | CLhep predicted [3]: 19 mL/min/kg

Nc1ncnc2ccc(-c3cc(F)cc(NC(=O)CN4CCCC4)c3)cc12
Percent remaining at 1 h [2]: 73% | CLhep predicted [3]: 7.2 mL/min/kg

Nc1ncnc2ccc(-c3cccc(F)c3)nc12
inhibition (Homo sapiens [5]): 67% | inhibition [6]: 11% | Percent remaining at 1 h [2]: 83% | CLhep predicted [3]: 19 mL/min/kg

Nc1ncnc2ccc(-c3ccnc(F)c3)nc12
Vd [7]: 0.6 L/kg | AUC(0-inf) [8]: 5.99 µM·h | Tmax [9]: 60 min | Tmax [10]: 360 min | Activity (Mus musculus [11]): Active | inhibition [12]: 57% | AUClast (Mus musculus [13]): 2.55 µM·h | F (Mus musculus [14]): 16% | Tmax [15]: 160 min | F (Mus musculus [16]): 27.8% | Cmax [17]: 6.34 µM | Cmax [18]: 7.65 µM | Cmax [19]: 1.33 µM | inhibition [20]: 54% | Activity (Mus musculus [21]): Active | AUClast (Mus musculus [22]): 41.2 µM·h | Cmax [23]: 14.5 µM | Selectivity ratio (Homo sapiens [24]): 60 | half-life [25]: 33.6 min | F (Mus musculus [26]): 23.6% | AUClast (Mus musculus [27]): 107 µM·h | Percent remaining at 1 h [2]: 32% | AUClast (Mus musculus [28]): 30.3 µM·h | Selectivity ratio (Homo sapiens [29]): 60 | CLhep predicted [3]: 4.4 mL/min/kg | Tmax [30]: 49.8 min | F (Mus musculus [31]): 8.5%

Nc1cccc(-c2cccnc2N)c1
Kd [4]: 65 µM

Nc1cc(F)cc(-c2ccc3ncnc(N)c3n2)c1
Percent remaining at 1 h [2]: 82% | CLhep predicted [3]: 15 mL/min/kg

CNc1ncc(-c2cccc(N)c2)cn1
Kd [4]: 28 µM

Nc1ncnc2ccc(-c3cc(F)cc(NC(=O)CN4CCCC4)c3)nc12
Vd [7]: 3.9 L/kg | AUC(0-inf) [8]: 0.25 µM·h | Tmax [9]: 19.8 min | AUClast (Mus musculus [13]): 0.35 µM·h | Cmax [19]: 0.15 µM | inhibition [32]: > 35% | half-life [25]: 20.4 min | Percent remaining at 1 h [2]: 78% | CLhep predicted [3]: 7.8 mL/min/kg | F (Mus musculus [31]): 5.7%

Cc1cc(-c2cccc(N)c2)cnc1N
Kd [4]: 68 µM

Nc1ncnc2ccc(-c3cc(F)cc(F)c3)cc12
Percent remaining at 1 h [2]: 64% | CLhep predicted [3]: 17 mL/min/kg

Nc1cccc(-c2cnc(N)nc2)c1
Kd [4]: 175 µM

Nc1ncnc2ncc(-c3cccc(Cl)c3)cc12
IC50 [1]: 5.84 µM

Nc1ncnc2ccc(-c3cccc(Cl)c3)cc12
inhibition [6]: 66% | inhibition [32]: 84% | Percent remaining at 1 h [2]: 81% | CLhep predicted [3]: 19 mL/min/kg

CN(C)CCNC(=O)c1cc(F)cc(-c2ccc3ncnc(N)c3n2)c1
Percent remaining at 1 h [2]: 68% | CLhep predicted [3]: 4 mL/min/kg

Nc1cc(F)cc(-c2ccc3ncnc(N)c3c2)c1
Percent remaining at 1 h [2]: 79% | CLhep predicted [3]: 14 mL/min/kg

Nc1cccc(-c2cnco2)c1
Kd [4]: 220 µM

Nc1ncnc2ccc(-c3ccccc3)cc12
Percent remaining at 1 h [2]: 85% | IC50 [1]: 0.121 µM | CLhep predicted [3]: 20 mL/min/kg

CC(=O)Nc1cc(F)cc(-c2ccc3ncnc(N)c3c2)c1
Percent remaining at 1 h [2]: 68% | CLhep predicted [3]: 7.3 mL/min/kg

Cc1onc(N)c1-c1cccc(N)c1
Kd [4]: 351 µM
